Results from ChEMBL document CHEMBL4368933, “Structure-activity relationship of leucyladenylate sulfamate analogues as leucyl-tRNA synthetase (LRS)-targeting inhibitors of Mammalian target of rapamycin complex 1 (mTORC1)” (Bioorg Med Chem, 2019).
Calls of active or inactive are those of the source. The rule behind the calls is not given here.

What was measured:
[1] = biological target: Leucine--tRNA ligase, cytoplasmic (Homo sapiens) (UniProt Q9P2J5); assay: Inhibition of Leucyl-tRNA synthetase-mediated mTORC1 signaling activation in human HEK293 cells assessed as reduction in leucine-induced S6K phosphorylation at 200 uM preincubated for 50 mins followed by leucine-stimulation and measured after 10 mins by Western blot analysis; type: cell-based
Outline: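 HEK293 cells pretreated with test agent at a fixed 200 µM, alongside rapamycin (100 nM) and leucinol (800 µM) as references. mTORC1 then activated by adding leucine for 10 min. S6K phosphorylation read by Western blot.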

mTORC2 (Homo sapiens) = mTORC2 (Homo sapiens) (UniProt P42345+Q6R327+Q9BVC4+Q9BPZ7); assay: Inhibition of mTORC2 signaling in human HEK293 cells assessed as reduction in leucine-induced AKT phosphorylation at 200 uM preincubated for 50 mins followed by leucine-stimulation and measured after 10 mins by Western blot analysis; type: cell-based
SK-HEP1 = assay: Antiproliferative activity against human SKHEP1 cells after 72 hrs by SRB assay; type: functional, cell-based; settings: SK-HEP1, 72 h
Outline: (§1)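 Colorimetric growth assay with IC50 values derived; etoposide as positive control. Cell lines: A549 (lung cancer), HCT116 (colon cancer), MDA-MB-231 (breast cancer), SK-Hep-1 (liver cancer), SNU638 (stomach cancer), MRC5 (normal lung […]).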

MRC5 = assay: Antiproliferative activity against human MRC5 cells after 72 hrs by SRB assay; type: cell-based; settings: MRC5, 72 h; outline: as §1
SNU-638 = assay: Antiproliferative activity against human SNU638 cells after 72 hrs by SRB assay; type: functional, cell-based; settings: SNU-638, 72 h; outline: as §1
MDA-MB-231 = assay: Antiproliferative activity against human MDA-MB-231 cells after 72 hrs by SRB assay; type: functional, cell-based; settings: MDA-MB-231, 72 h; outline: as §1
A549 = assay: Antiproliferative activity against human A549 cells after 72 hrs by SRB assay; type: functional, cell-based; settings: A549, 72 h; outline: as §1
HCT-116 = assay: Antiproliferative activity against human HCT116 cells after 72 hrs by SRB assay; type: functional, cell-based; settings: HCT-116, 72 h; outline: as §1
HEK293 = assay: Effect on leucine-induced AKT levels in human HEK293 cells at 200 uM preincubated for 50 mins followed by leucine-stimulation and measured after 10 mins by Western blot analysis; type: functional, cell-based

Sequence of Leucine--tRNA ligase, cytoplasmic (Homo sapiens) (Q9P2J5 whole entry, looked up): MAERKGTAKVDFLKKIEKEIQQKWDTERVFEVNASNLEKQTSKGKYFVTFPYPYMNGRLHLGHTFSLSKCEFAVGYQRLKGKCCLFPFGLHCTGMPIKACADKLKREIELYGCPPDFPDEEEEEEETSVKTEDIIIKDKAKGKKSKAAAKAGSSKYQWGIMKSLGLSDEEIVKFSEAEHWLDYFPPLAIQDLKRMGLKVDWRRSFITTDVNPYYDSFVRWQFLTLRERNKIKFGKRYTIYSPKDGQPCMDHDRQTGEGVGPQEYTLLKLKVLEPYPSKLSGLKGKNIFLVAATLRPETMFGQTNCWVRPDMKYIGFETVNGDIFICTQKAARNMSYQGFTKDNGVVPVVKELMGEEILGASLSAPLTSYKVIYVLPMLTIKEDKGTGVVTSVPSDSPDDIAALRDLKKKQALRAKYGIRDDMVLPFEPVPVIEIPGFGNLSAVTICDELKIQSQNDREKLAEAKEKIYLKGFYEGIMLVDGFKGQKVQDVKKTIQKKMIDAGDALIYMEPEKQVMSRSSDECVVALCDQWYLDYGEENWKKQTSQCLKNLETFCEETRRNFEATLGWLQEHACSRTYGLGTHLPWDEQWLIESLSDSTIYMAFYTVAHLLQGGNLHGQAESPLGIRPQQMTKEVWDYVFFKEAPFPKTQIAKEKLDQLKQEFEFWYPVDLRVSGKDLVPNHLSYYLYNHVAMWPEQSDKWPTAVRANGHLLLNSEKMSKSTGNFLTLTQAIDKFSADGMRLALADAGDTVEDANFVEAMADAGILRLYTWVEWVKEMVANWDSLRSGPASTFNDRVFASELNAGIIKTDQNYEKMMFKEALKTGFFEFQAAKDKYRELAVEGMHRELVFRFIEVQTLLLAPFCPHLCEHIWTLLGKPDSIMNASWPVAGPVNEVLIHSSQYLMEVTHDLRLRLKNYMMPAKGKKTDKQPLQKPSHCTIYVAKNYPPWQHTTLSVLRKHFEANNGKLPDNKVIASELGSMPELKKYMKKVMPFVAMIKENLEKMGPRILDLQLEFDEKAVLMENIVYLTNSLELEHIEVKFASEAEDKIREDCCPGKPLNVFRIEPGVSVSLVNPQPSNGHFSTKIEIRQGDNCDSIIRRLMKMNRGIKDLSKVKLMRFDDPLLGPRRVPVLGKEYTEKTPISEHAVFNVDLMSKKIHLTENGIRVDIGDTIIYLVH

SMILES	inhibition [1]	other results
CC(C)C[C@@H](O)C(=O)NS(=O)(=O)OC[C@H]1O[C@@H](n2cnc3c(N)ncnc32)[C@H](O)[C@@H]1O	Active	
CC(C)c1cc(C(=O)NS(=O)(=O)OC[C@H]2O[C@@H](n3cnc4c(N)ncnc43)[C@H](O)[C@@H]2O)[nH]n1	inactive	
CO[C@H](C(=O)NS(=O)(=O)OC[C@H]1O[C@@H](n2cnc3c(N)nc(Cl)nc32)[C@H](O)[C@@H]1O)[C@H](O)C(C)C	inactive	
CC(C)C[C@H](N)C(=O)NS(=O)(=O)OC[C@H]1O[C@@H](n2cnc3c(N)ncnc32)C[C@@H]1O	inactive	
CC(C)C[C@H](S)C(=O)NS(=O)(=O)OC[C@H]1O[C@@H](n2cnc3c(=O)[nH]cnc32)[C@H](O)[C@@H]1O	inactive	
CC(C)C[C@H](O)C(=O)NS(=O)(=O)OC[C@H]1O[C@@H](n2cnc3c(N)ncnc32)C[C@@H]1O	inactive	inhibition (mTORC2 (Homo sapiens)): Active
Nc1ncnc2c1ncn2[C@@H]1O[C@H](COS(=O)(=O)NC(=O)[C@@H](O)[C@H](O)C2CC2)[C@@H](O)[C@H]1O	inactive	
CC(C)C[C@H](Cl)C(=O)NS(=O)(=O)OC[C@H]1O[C@@H](n2cnc3c(N)nc(Cl)nc32)[C@H](O)[C@@H]1O	Active	IC50 (SK-HEP1): 5.87 µM; IC50 (MRC5): > 20 µM; IC50 (SNU-638): 5.5 µM; IC50 (MDA-MB-231): 7.75 µM; IC50 (A549): 6.27 µM; IC50 (HCT-116): 7.51 µM
CNc1ncnc2c1ncn2[C@@H]1O[C@H](COS(=O)(=O)NC(=O)[C@H](O)[C@@H](O)C(C)C)[C@@H](O)[C@H]1O	inactive	inhibition (mTORC2 (Homo sapiens)): inactive; Activity (HEK293): inactive
CC(C)C[C@H](Cl)C(=O)NS(=O)(=O)OC[C@H]1O[C@@H](n2cnc3c(N)ncnc32)[C@H](O)[C@@H]1O	inactive	
CC(C)C[C@H](S)C(=O)NS(=O)(=O)OC[C@H]1O[C@@H](n2cnc3c(N)ncnc32)[C@H](O)[C@@H]1O	Active	
CC(C)C[C@H](N)CO	Active	
CC(C)C[C@H](O)C(=O)NS(=O)(=O)OC[C@H]1O[C@@H](n2cnc3c(=O)[nH]cnc32)[C@H](O)[C@@H]1O	Active	IC50 (SK-HEP1): > 20 µM; IC50 (MRC5): > 20 µM; IC50 (SNU-638): > 20 µM; IC50 (MDA-MB-231): > 20 µM; IC50 (A549): > 20 µM; IC50 (HCT-116): > 20 µM
CC(C)[C@@H](O)[C@H](O)C(=O)NS(=O)(=O)OC[C@H]1O[C@@H](n2cnc3c(N)ncnc32)[C@@H]2OC(=O)N[C@@H]21	inactive	
CO[C@H](C(=O)NS(=O)(=O)OC[C@H]1O[C@@H](n2cnc3c(N)ncnc32)[C@H](O)[C@@H]1O)[C@H](O)C(C)C	inactive	
CNc1ncnc2c1ncn2[C@@H]1O[C@H](COS(=O)(=O)NC(=O)[C@@H](Cl)CC(C)C)[C@@H](O)[C@H]1O	inactive	
CC(C)C[C@H](O)C(=O)NS(=O)(=O)OC[C@H]1O[C@@H](n2cnc3c(N)ncnc32)[C@@H](O)[C@@H]1O	Active	
CC(C)C[C@H](O)C(=O)NS(=O)(=O)OC[C@H]1O[C@@H](n2cnc3c(N)nc(Cl)nc32)[C@H](O)[C@@H]1O	inactive	
CNc1ncnc2c1ncn2[C@@H]1O[C@H](COS(=O)(=O)NC(=O)[C@H](CC(C)C)OC)[C@@H](O)[C@H]1O	inactive	inhibition (mTORC2 (Homo sapiens)): Active
CC(C)[C@@H](O)[C@H](O)C(=O)NS(=O)(=O)OC[C@H]1O[C@@H](n2cnc3c(N)ncnc32)[C@@H](O)[C@@H]1O	inactive	
CC(C)[C@@H](O)[C@H](O)C(=O)NS(=O)(=O)OC[C@@H]1C[C@@H](O)[C@H](n2cnc3c(N)ncnc32)O1	inactive	inhibition (mTORC2 (Homo sapiens)): inactive; Activity (HEK293): inactive
CC(C)C[C@H](O)C(=O)NS(=O)(=O)OC[C@H]1O[C@@H](n2cnc3c(N)nc(I)nc32)[C@H](O)[C@@H]1O	Active	
CC(C)C[C@@H](O)C(=O)NS(=O)(=O)OC[C@H]1O[C@@H](n2cnc3c(=O)[nH]cnc32)[C@H](O)[C@@H]1O	inactive	
